Measurements reported in ChEMBL document CHEMBL2202989, “New adamantane phenylalkylamines with σ-receptor binding affinity and anticancer activity, associated with putative antagonism of neuropathic pain” (J Med Chem, 2012).
The source made the active and inactive calls. The rule behind the calls is not given here.

Columns and labels:
[1] = test system: BXPC-3; assay: Cell cycle arrest in human BxPC3 cells assessed as accumulation at S phase at 15 uM after 24 hrs using propidium iodide staining by FACS analysis (reference value: 33 %); format: functional
Outline: (§1)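 Cells were plated 24 h before treatment and exposed for 24 h at final 0.5, 5, 15 and 50 μM in 0.5% DMSO, against vehicle-treated controls. Cells were then trypsinised and fixed in cold ethanol for 3 h at 4 °C. They were stained in a mix of RNase (200 μg/mL) and PI (1 mg/mL) for 45 min at room temperature in the dark. Flow cytometry used 488 nm excitation and 10 000 gated cells. Phase percentages were assigned from DNA content.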

[2] = test system: BXPC-3; assay: Cell cycle arrest in human BxPC3 cells assessed as accumulation at S phase at 0.5 uM after 24 hrs using propidium iodide staining by FACS analysis (reference value: 33 %); format: functional; outline: as §1
[3] = test system: Mus musculus; assay: Analgesic activity in CD1 mouse neuropathic pain model assessed as reduction in paw licking time at 100 mg/kg, po administered 1 hr prior to formalin challenge in presence of paclitaxel; format: functional, organism-based; design: dose 100 mg/kg
Outline: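 CD1 male mice (34−40 g), free access to food and water, were given paclitaxel 6 mg/kg ip once in saline on day 0. On day 14 the test compound was given orally 1 h before formalin was injected into the hind paw. Time spent licking and biting the injected paw and leg was recorded at 0−5 and 35−40 min after formalin.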

[4] = test system: BXPC-3; assay: Cell cycle arrest in human BxPC3 cells assessed as accumulation at G1 phase at 5 uM after 24 hrs using propidium iodide staining by FACS analysis (reference value: 41 %); format: functional; outline: as §1
[5] = Growth inhibition of human MSC cells after 48 hrs by SRB assay; format: cell-based
Outline: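 Cells grown in RPMI 1640 with 5% heat-inactivated FCS, 2 mM L-glutamine and antibiotics, 37 °C, 5% CO2. Seeded at 3500–30000 cells/well and left 24 h before dosing. DMSO solutions added at 10-fold dilutions from 100 to 0.01 μM for 48 h. Cells TCA-fixed and SRB-stained, absorbance read at 540 nm; GI50 derived against the time-zero plate.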

[6] = target: Sigma non-opioid intracellular receptor 1 (Homo sapiens, UniProt Q99720); assay: Displacement of [3H]-(+)-pentazocine from sigma 1 receptor in human Jurkat cell membrane; format: cell membranes
Sigma non-opioid intracellular receptor 1, sequence (Q99720 whole entry): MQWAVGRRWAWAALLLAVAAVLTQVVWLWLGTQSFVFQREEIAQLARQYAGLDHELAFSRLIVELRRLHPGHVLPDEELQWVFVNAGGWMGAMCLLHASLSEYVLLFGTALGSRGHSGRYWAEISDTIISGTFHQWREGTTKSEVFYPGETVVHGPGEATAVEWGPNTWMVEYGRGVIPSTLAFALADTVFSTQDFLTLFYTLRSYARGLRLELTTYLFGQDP
Outline: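 Jurkat cell membranes incubated with 8 nM [3H](+)-pentazocine and a range of test concentrations for 2 h at 22 °C in Tris-HCl buffer, pH 7.4. Nonspecific binding defined with 10 μM haloperidol. Run in triplicate.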

[7] = test system: OVCAR-5; assay: Antitumor activity against human OVCAR5 cells xenografted in SCID mouse assessed as bone metastasis at 55 mg/kg, ip administered 5 consecutive days in a week for two cycles measured after 2 cycles relative to control; format: functional; conditions: OVCAR-5, ip, route intraperitoneal, read-out: TGI
Outline: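 SCID mice carried OVCAR5 xenografts (10^6 cells per inoculum), 16 mice (32 tumors) per group, with ip dosing in 5% Tween 80 from a tumor volume of about 100 mm3. Caliper volume was measured twice weekly and %ΔT/ΔC derived. At termination, primary tumors were weighed and secondary metastases were scored at axillary and bone sites (n = 7−8). Two-tailed t test.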

[8] = test system: PC-3; assay: Antitumor activity against human PC3 cells xenografted in SCID mouse assessed as bone metastasis at 55 mg/kg, ip administered 5 consecutive days in a week for two cycles measured after 2 cycles relative to control; format: functional; conditions: route intraperitoneal
Outline: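 PC3 xenografts were grown in SCID mice (10^6 cells per inoculum), 14 mice (28 tumors) per group, dosed ip from about 100 mm3. The test agent was given in 5% Tween 80; paclitaxel was given in Cremophor diluted in saline, with a vehicle of 1:1 ethanol/Cremophor diluted 1:3 in saline. Volume and %ΔT/ΔC were derived from caliper readings twice weekly. Occurrence of primary tumors and of axillary and bone metastases was scored (n = 7). Two-tailed t test.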

[9] = test system: PC-3; assay: Induction of apoptosis in human PC3 cells assessed as cleaved caspase3 containing cells at 15 uM by antibody-based FACS analysis (reference value: 3.2 %); format: functional
[10] = test system: IGROV-1; assay: Induction of apoptosis in human IGROV1 cells assessed as cleaved caspase3 containing cells at 5 uM by antibody-based FACS analysis (reference value: 3.9 %); format: functional
[11] = test system: PC-3; assay: Induction of apoptosis in human PC3 cells assessed as late apoptosis at 50 uM using annexin V/7-AAD by FACS analysis (reference value: 3 %); format: functional
[12] = test system: PC-3; assay: Induction of apoptosis in human PC3 cells assessed as early apoptosis at 50 uM using annexin V/7-AAD by FACS analysis (reference value: 5 %); format: functional
Outline: (§2)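 Cells plated 24 h before treatment, then exposed 24 h to 0.5, 5, 15 or 50 μM compound (final DMSO 0.5%); vehicle controls included. Cells scraped and stained with annexin V-FITC and 7-AAD for 15 min on ice in the dark. Flow cytometry with 488 nm excitation, 10,000 gated cells. Early apoptosis was annexin V+/7-AAD−, late was annexin V+/7-AAD+.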

[13] = test system: PC-3; assay: Induction of apoptosis in human PC3 cells assessed as healthy cells at 5 uM using annexin V/7-AAD by FACS analysis (reference value: 91 %); format: functional
[14] = test system: PC-3; assay: Induction of apoptosis in human PC3 cells assessed as healthy cells at 15 uM using annexin V/7-AAD by FACS analysis (reference value: 91 %); format: functional
[15] = test system: IGROV-1; assay: Induction of apoptosis in human IGROV1 cells assessed as late apoptosis at 0.5 uM using annexin V/7-AAD by FACS analysis (reference value: 5 %); format: functional
[16] = test system: IGROV-1; assay: Induction of apoptosis in human IGROV1 cells assessed as early apoptosis at 0.5 uM using annexin V/7-AAD by FACS analysis (reference value: 9 %); format: functional
[17] = test system: IGROV-1; assay: Induction of apoptosis in human IGROV1 cells assessed as healthy cells at 15 uM using annexin V/7-AAD by FACS analysis (reference value: 86 %); format: functional
[18] = test system: BXPC-3; assay: Induction of apoptosis in human BxPC3 cells assessed as late apoptosis at 50 uM using annexin V/7-AAD by FACS analysis (reference value: 9 %); format: functional; outline: as §2
[19] = test system: BXPC-3; assay: Induction of apoptosis in human BxPC3 cells assessed as late apoptosis at 5 uM using annexin V/7-AAD by FACS analysis (reference value: 9 %); format: functional
[20] = test system: PC-3; assay: Cell cycle arrest in human PC3 cells assessed as accumulation at G2 phase at 5 uM after 24 hrs using propidium iodide staining by FACS analysis (reference value: 12 %); format: functional
[21] = test system: PC-3; assay: Cell cycle arrest in human PC3 cells assessed as accumulation at G1 phase at 15 uM after 24 hrs using propidium iodide staining by FACS analysis (reference value: 36 %); format: functional
[22] = test system: PC-3; assay: Cell cycle arrest in human PC3 cells assessed as accumulation at sub G1 phase at 5 uM after 24 hrs using propidium iodide staining by FACS analysis (reference value: 4 %); format: functional
[23] = test system: IGROV-1; assay: Cell cycle arrest in human IGROV1 cells assessed as accumulation at S phase at 15 uM after 24 hrs using propidium iodide staining by FACS analysis (reference value: 29 %); format: functional
[24] = test system: IGROV-1; assay: Cell cycle arrest in human IGROV1 cells assessed as accumulation at S phase at 0.5 uM after 24 hrs using propidium iodide staining by FACS analysis (reference value: 29 %); format: functional

For `CN1CCN(CCCc2ccc(C(c3ccccc3)C34CC5CC(CC(C5)C3)C4)cc2)CC1` (centres undefined), the Activity [1] was 27%, the Activity [2] was 31% and the Activity [3] was “Active”. The Activity [4] was 53%, the TGI [5] was 30.9 µM and the IC50 [6] was 0.0481 µM. For the same compound, the inhibition in vivo at 55 mg/kg [7] was 25%, the Activity [8] was 43% and the Activity [9] was 2.5%. It also gave an Activity [10] of 12.6%, an Activity [11] of 9% and an Activity [12] of 15%. For the same compound, the Activity [13] was 92%, the Activity [14] was 71% and the Activity [15] was 3%. For the same compound, the Activity [16] was 8%, the Activity [17] was 35% and the Activity [18] was 44%. The Activity [19] was 10%, the Activity [20] was 10% and the Activity [21] was 25%. It also gave an Activity [22] of 11%, an Activity [23] of 25% and an Activity [24] of 26%.
